# Screening results: PubChem BioAssay, several laboratories
# Autophagy HCS: autophagy modulation, high-content screen; MEF GFP-LC3 puncta imaging; test concentration mostly 10 µM; calls only at 10 µM (by protocol); 0.98% of 190,000 active;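 active means percentage of spot-positive cells more than 3 SD above its plate mean, without a fluorescence outlier flag or 80% toxicity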
# MT stabilizer: stabilizes microtubules in HeLa cells | HeLa tubulin immunostaining HCS, 24 h; share of cells brighter than vehicle mean+2SD | % tubulin-high responders, % at 10 µM | 0.83% of 200,000 active | AID 2205;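 active means plate Z-score above 3 for both tubulin-high and condensed-nucleus cell shares, with cell loss under 80%, at 10 µM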;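 further: anti alpha tubulin signal scored within the nucleus-defined area of each cell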
# Dynein transport: blocks dynein driven cargo transport along microtubules | z-score, hits read low | 0.47% of 220,000 active | 3617.4 mouse cells, GR-EGFP nuclear translocation imaging; test concentration mostly 20 µM; stimulated with dexamethasone, 1 µM; hits give low values;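 active means plate z-score of nuclear minus cytoplasmic receptor signal below a set negative limit, without overly bright fluorescence or cell loss, cut at about -3.5 in these data, passing the limit was not always enough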;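 further: z-score of nuclear minus cytoplasmic ring GR-EGFP intensity difference per well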
#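 Schedule: 48 h induction, then 1 h compound, then 30 min agonist, 37 °C. Buffer or medium: tetracycline-free induction medium containing charcoal-stripped FBS. Reagent: 1.0 µM final dexamethasone stimulus. Evaluation: nuclear versus cytoplasmic GR-EGFP signal, averaged per well. Signal: high-content fluorescence imaging after fixation.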
# bCat nuc transl: modulators of beta-catenin nuclear translocation; 0.3% of 190,000 active; nuclear translocation activity, % at 5 µM; HeLa beta-catenin nuclear translocation, immunofluorescence imaging; AID 1665;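 active means nuclear translocation activity above 50% at 5 µM, with a well cell count of 50 or more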;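 further: per-cell ratio of nuclear to cytoplasmic median beta-catenin stain intensity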
#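 Read-out: Nuclear/cytoplasmic beta-catenin signal ratio, % activation | Assay system: Human HeLa cell line | Times: 24 h compound exposure at 37°C, 5% CO2 | Signal: Fluorescence imaging of beta-catenin antibody stain plus DAPI | Dosing: 5 µM primary, 0.02–20 µM confirmation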
# CHOP inh: inhibitors of CHOP induction in ER stress response; CHO-K1 CHOP-promoter luciferase, tunicamycin-induced, 15-18 h; inhibition, % at 10 µM; 3.8% of 220,000 active; AID 2732;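 active means compounds that reduced the stress-induced luciferase reporter signal by more than about 70% of percent inhibition, limit read from the data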
# L major viab: reduces viability of Leishmania major promastigotes. inhibition, % at 10 µM. 9% of 200,000 active. resazurin fluorescence viability; in the data active means inhibition above about 50%;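 further: promastigotes grown with compound for 44 hours at 28 °C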
# Hits are given with their value; n = inactive; x = no result given; + = active, no number. An excerpt weighted towards active compounds, which were near 12% of everything screened.
SMILES,Autophagy HCS,MT stabilizer,Dynein transport,bCat nuc transl,CHOP inh,L major viab
O=C(O)c1ccccc1CSc1ncccc1C(=O)O,n,n,n,n,n,n
COC(=O)c1ccc(C(=O)OC)c(NC(=S)N2CCN(c3ccccc3)CC2)c1,n,n,n,n,n,n
CCOc1cc(/C=N\NC(=O)Cn2nc([N+](=O)[O-])cc2C)ccc1OCc1cccc2ccccc12,n,n,n,x,88,n
Cc1ccc(-c2nc3ccccc3o2)cc1NC(=S)NC(=O)c1cc2ccccc2o1,n,n,n,n,85,n
CCCCCC(=O)Nc1nc(C)c(-c2csc(Nc3cc(Cl)ccc3C)n2)s1,n,n,n,n,n,n
CN(CCCNC(=O)CSc1cc(=O)n(C)c2ccc(Cl)cc12)Cc1ccccc1,n,n,n,n,n,58
COc1cccc(C(=O)N2CCN(C3CCC(c4ccccc4)CC3)CC2)c1OC (stereo unspecified),n,n,n,n,n,100.1
CC(C)Nc1nc(NC(C)(C)C)nc(Oc2ccc(=O)n(-c3ccccc3)n2)n1,n,n,n,n,n,n
S=C(NCCc1cnc[nH]1)NC1CCCC1,n,n,n,n,n,n
COc1ccc(S(=O)(=O)N(C(C)=O)c2ccc(OC(C)=O)c3ccccc23)cc1[N+](=O)[O-],n,n,n,n,n,100
Cc1ccc(CNc2oc(COc3ccccc3Cl)nc2C#N)cc1,n,n,n,n,85.3,n
Cc1ccc(S(=O)(=O)/C(C#N)=C/c2c(N3CCC(C(N)=O)CC3)nc3ccccn3c2=O)cc1,n,n,n,n,n,n
COc1ccccc1-c1nnc(SCC(=O)Nc2ccc(S(N)(=O)=O)cc2)n1N,x,x,n,n,n,x
O=C(Nc1nnc(-c2cccs2)o1)C1CC1,n,n,n,n,n,n
COc1ccc(NC(=O)CCSc2ccc(C)cc2)cc1S(=O)(=O)Nc1ccccc1Cl,n,n,n,n,n,88
COc1ccc(CCN=C(NS(=O)(=O)c2ccccc2)c2ccccc2)cc1OC,n,n,n,n,n,n
CSc1nsc(SC)c1NC(=O)OCC1CCCO1 (stereo unspecified),n,n,n,n,n,n
CC1CN(CCCCOc2ccc(C(C)C)cc2)CC(C)O1 (stereo unspecified),n,n,n,n,n,91
CCn1c(NC(=O)Nc2cccc(C)c2C)cc2sccc21,n,n,n,n,90,n
O=C(Nc1cccc(-c2csc(-c3ccccc3)n2)c1)c1cccs1,n,n,n,n,n,82
CC(CCc1ccccc1)NC(=O)CN1CCN(c2ccc(O)cc2)CC1 (stereo unspecified),n,n,n,n,n,64
N=c1c2c(-c3ccccc3)c(-c3ccccc3)n(Cc3ccco3)c2ncn1CCCN1CCOCC1,n,n,n,n,n,100
OC(c1ccccc1)C1CN(Cc2ccccc2)CCC1(O)c1ccccc1 (stereo unspecified),n,n,n,n,n,85
COc1ccc(N(CC(=O)Nc2ccc3c(c2)OCO3)S(=O)(=O)c2ccc(C)cc2)cc1OC,n,n,n,n,n,62.7
COc1ccc2c3c(c(=O)oc2c1OCC(N)=O)CCCC3,n,n,n,n,n,n
SMILES,Autophagy HCS,MT stabilizer,Dynein transport,bCat nuc transl,CHOP inh,L major viab
S=c1[nH]cnc2scc(-c3ccccc3)c12,n,n,n,n,n,99
COC(=O)c1cn(NC(=O)CCC2CCCC2)c(=O)c2ccccc12,n,n,n,n,n,n
COc1ccc(Cc2n[nH]c(=S)n2C)cc1Br,n,n,n,n,n,n
O=c1cc(-c2ccccc2)nc(N2CCN(Cc3ccc4c(c3)OCO4)CC2)[nH]1,n,n,n,n,71,n
Cc1cc2cc(CNC(=O)c3ccc(C)c([N+](=O)[O-])c3)ccc2[nH]1,n,n,n,n,n,n
CC1(C)Cc2c(sc(NC(=O)c3ccc4ncsc4c3)c2C(N)=O)C(C)(C)N1,n,n,n,n,n,78
CCOC(=O)c1cnc2ccc(OCC)cc2c1NCc1ccccc1,n,n,n,n,n,98.0
Cc1csc(NC(=O)c2c(-c3c(Cl)cccc3Cl)noc2C)n1,n,n,n,n,n,n
Cc1ccc2[nH]c(=O)c(CN(C(=O)c3cccc([N+](=O)[O-])c3)C(C)C)cc2c1,x,x,n,n,n,x
Cc1noc(C)c1C(c1ccccc1)c1ccccc1,n,n,n,n,n,n
Cc1cc(C)c2nc(C(F)(F)F)nc(NCCCN3CCOCC3)c2c1,n,n,n,x,n,95
COc1ccc(C2N(Cc3ccccc3)CCN2Cc2ccccc2)cc1[N+](=O)[O-],+,n,n,n,n,n
Cc1c(C(=O)Nc2cccc(Cl)c2)oc2ccc(S(=O)(=O)N3CCC4(CC3)OCCO4)cc12,n,n,n,n,n,52
O=C(Nc1ccccc1)Nc1ccc(Cl)c([N+](=O)[O-])c1,n,n,n,n,n,53
Cc1cc(O)ccc1NC(=O)CCN1C(=O)c2ccc([N+](=O)[O-])cc2C1=O,n,n,n,n,n,70
Cn1c(=O)c2c(=O)cc(NNC(=O)CC#N)[nH]c2n(C)c1=O,n,n,n,n,n,n
CCOc1ccccc1CNC(=O)c1cc2oc3ccccc3c2n1CC,n,n,n,x,n,97.2
CSc1ccc(NC(=O)Nc2ccc(C(=O)NCC(=O)O)cc2)cc1,x,x,n,n,n,x
COC(=O)NCN1C(=O)C2C3C=CC(C3)C2C1=O (stereo unspecified),n,n,n,n,n,n
COc1cccc(/C=C/C(=C2/C(=O)N(c3ccccc3)N=C2C)c2ccccc2)c1OC,n,n,n,n,n,94.7
O=C(Nc1nc2ccccc2n1Cc1ccccc1)c1ccco1,n,n,n,n,n,73.1
CCOC(=O)C1CCN(C(=O)c2ccccc2NC(=O)c2ccc(Cl)cc2)CC1,n,n,n,x,n,n
CC(Oc1ccccc1)C(=O)N1CCN=C1SCc1ccccc1 (stereo unspecified),n,n,n,n,n,n
CC1CCCCC1NC(=O)C(Cc1ccccc1)NS(=O)(=O)c1cccs1 (stereo unspecified),n,n,n,x,n,58
CC(=O)Nc1nc2ccccc2n1CCOc1ccccc1Cl,n,n,n,n,n,99.0
COc1cc(S(=O)(=O)NCc2ccc3c(c2)OCO3)ccc1Cl,n,n,n,x,n,n
O=C(N/N=C/c1cccnc1)c1ccc(NC(=O)C(c2ccccc2)c2ccccc2)cc1,n,n,n,n,78,n
CC(CCc1ccccc1)NC(=O)CSc1ccccc1 (stereo unspecified),+,n,n,n,n,52
COc1ccc(C2NC(c3ccc(OC)cc3OC)C(C)C(=O)C2C)c(OC)c1 (stereo unspecified),n,n,n,n,n,n
COC(=O)c1c(-c2ccc(C)cc2)csc1NC(=O)Cc1ccc(OC)c(OC)c1,n,n,n,x,n,n
